# An excerpt weighted towards active compounds, which were near 5.7% of everything screened.
# Beta apoptosis: inhibitors of cytokine-induced beta cell apoptosis, primary screen, luminescence; INS-1E cytokine-induced death, ATP luminescence, 48 h; percent of positive-control rescue, neutral wells zero; protection from apoptosis, % (concentration not given with the values); hit rate 0.8% among 300,000;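 active means Every replicate reaches about 75%, or at least half do and their mean reaches it too, limit read from the data; inconclusive means At least half of replicates reach the limit but their mean does not; inactive means Under half of replicates reach the limit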;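 further: 0% = cytokine-treated negative control wells and 100% = positive control rescue; higher means more ATP so stronger rescue from cytokine killing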
# T cruzi inh: inhibitors of intracellular T. cruzi growth, primary screen, luminescence, NIH3T3 host cells | hit rate 1.4% among 300,000 | T. cruzi beta-gal in NIH3T3, 90 h | AID 1885, 2009 | inhibition, % (concentration not given with the values);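 active means mean inhibition across valid replicates above about 55%, limit read from the data; inconclusive means mean below that limit but half or more replicates reach it; inactive means mean below it, under half of replicates reach it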;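 further: signal also drops with host cell toxicity which is not excluded here; 0% = plate median of DMSO wells and 100% = zero luminescence signal; higher percent means less beta-gal luminescence so fewer parasites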
#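 Material: NIH/3T3 host cells with β-galactosidase reporter T. cruzi; Input: 5,000 host fibroblasts per well; Medium: DMEM, 2% fetal bovine serum; Compound: 50 nL DMSO compound solution per well; Schedule: 3 h host attachment, then at least 90 h co-culture; Detection: luminescent β-galactosidase signal after 60 min lysis.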
# CSC inhib: cancer stem cell viability inhibitors, primary screen, luminescence | cancer stem cell-like cells viability | inhibition, % at 7.5 µM | hit rate 1.1% among 300,000 | AID 2717, 2010; in the data active means inhibition above about 75%; inconclusive means no clear call, values can overlap the other calls; tested in HMLE shEcad cells
# SKKanGAS inh: S. pyogenes SKKanGAS growth inhibitors in kanamycin, primary screen, streptokinase expression inhibitor project, SKKanGAS strain, BacTiter-Glo luminescence | inhibition, % at 7.5 µM | 6 h | hit rate 1.3% among 300,000 | AID 1662, 2009;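 active means mean replicate score, as percent of positive control median, at least 50; inconclusive means mean below 50 but one replicate at or above 50; inactive means mean and every replicate below 50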;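 further: strain carries kanamycin resistance gene driven by streptokinase promoter and grows in 40 µg/ml kanamycin; loss of luminescence reflects streptokinase promoter inhibition or plain growth inhibition; 0% = median of DMSO wells and 100% = positive control at its reference dose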
# Calb FLC: C. albicans growth inhibition with fluconazole, primary screen, CaCi-2 strain, Alamar Blue fluorescence; C. albicans CaCi-2 (fluconazole-resistant clinical isolate) + fluconazole, 48 h; growth inhibition, % (concentration not given with the values); hit rate 0.57% among 300,000;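 active means growth inhibition above about 58% in most replicates, limit read from the data, passing the limit was not always enough; inconclusive means exactly half the replicates above a set limit; inactive means most replicates below a set limit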;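 further: all wells also contain fluconazole at 8 µg/ml as a sub-toxic cotreatment; 0% = median of DMSO wells and 100% = median of geldanamycin control wells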
# Mdm2 MdmX PPI: inhibitors of human Mdm2-MdmX association, primary screen, cell-based, luminescence, split luciferase, SaOS-2, uHTS; Protein Mdm4 (Homo sapiens) + E3 ubiquitin-protein ligase Mdm2 (Homo sapiens), …; hit rate 3% among 330,000; SaOS-2 split-luciferase Mdm2/MdmX complementation; AID 485346, 2010; inhibition, % at 8 µM;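 active means inhibition of at least 50% at 8 µM in the primary screen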
# Target sequence (O15151 whole entry, looked up): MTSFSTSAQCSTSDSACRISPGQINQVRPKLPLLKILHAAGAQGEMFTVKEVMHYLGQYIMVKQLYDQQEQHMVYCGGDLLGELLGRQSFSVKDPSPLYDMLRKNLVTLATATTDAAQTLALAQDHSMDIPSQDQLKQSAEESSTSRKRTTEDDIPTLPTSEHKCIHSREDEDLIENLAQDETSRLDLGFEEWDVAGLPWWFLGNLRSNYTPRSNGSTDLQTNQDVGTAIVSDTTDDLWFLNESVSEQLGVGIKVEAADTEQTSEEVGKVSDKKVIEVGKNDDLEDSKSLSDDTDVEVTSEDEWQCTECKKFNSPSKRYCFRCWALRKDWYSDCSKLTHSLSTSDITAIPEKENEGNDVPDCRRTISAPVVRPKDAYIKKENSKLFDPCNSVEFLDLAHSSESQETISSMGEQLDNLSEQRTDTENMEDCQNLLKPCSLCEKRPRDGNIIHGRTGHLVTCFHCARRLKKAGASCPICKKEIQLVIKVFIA
# Target sequence (Q00987 whole entry, looked up): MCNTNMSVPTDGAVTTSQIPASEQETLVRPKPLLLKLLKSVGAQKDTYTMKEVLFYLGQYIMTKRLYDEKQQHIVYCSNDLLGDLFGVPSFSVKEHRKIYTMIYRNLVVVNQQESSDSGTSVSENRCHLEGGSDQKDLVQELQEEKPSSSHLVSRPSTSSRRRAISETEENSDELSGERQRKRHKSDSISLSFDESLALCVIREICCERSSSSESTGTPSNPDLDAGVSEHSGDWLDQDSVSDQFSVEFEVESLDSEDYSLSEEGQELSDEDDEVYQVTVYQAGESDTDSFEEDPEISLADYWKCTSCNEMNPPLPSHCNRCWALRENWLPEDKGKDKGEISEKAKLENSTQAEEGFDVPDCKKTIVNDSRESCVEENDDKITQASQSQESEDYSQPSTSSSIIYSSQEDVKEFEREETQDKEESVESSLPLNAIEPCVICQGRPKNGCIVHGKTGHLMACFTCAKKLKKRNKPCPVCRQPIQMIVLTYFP
# An asterisk follows results filed as active; ? = inconclusive; . = no result given.
SMILES,Beta apoptosis,T cruzi inh,CSC inhib,SKKanGAS inh,Calb FLC,Mdm2 MdmX PPI
O=C(Nc1nccs1)c1c(O)c2cccc3c2n(c1=O)CCC3,9,21,.,100*,2,49
NC(=O)C1(N2CCCCC2)CCN(c2nc(-c3ccc(Br)cc3)cs2)CC1,-2,60*,19,-6,-1,13
CC(=O)Nc1ccc(Nc2nnc(-c3ccc(C)c(S(=O)(=O)NCC4CCCO4)c3)c3ccccc23)cc1 (configuration not stated),5,-6,-14,11,-5,20
CN(C(=O)c1ccc(NC(=O)C2CCCN(C(=O)OC(C)(C)C)C2)cc1)C1CCC1 (configuration not stated),-1,.,.,.,.,9
COC1OC(COC(=O)c2ccccc2)C(OC(=O)c2ccccc2)C1OC(=O)c1ccccc1 (configuration not stated),3,7,-7,-6,0,-5
C/C(N)=C(/C#N)C(=O)COC(=O)c1ccc(OCC2CCCO2)cc1 (configuration not stated),-3,4,.,2,-3,-22
C/C(CC(=O)Nc1cccc(F)c1)=N\NC(=O)c1ccncc1,-1,9,9,7,-2,11
O=C(OCc1c(-c2ccccc2)ncc2ccccc12)c1ccc(F)cc1,5,.,-10,.,.,9
CCN(CC)S(=O)(=O)c1ccc2oc(C(=O)NC3CCCc4ccccc43)c(C)c2c1 (configuration not stated),9,81*,25,3,23,28
CC1CCc2ccccc2N1C(=N)N(C)C (configuration not stated),-5,-4,-11,0,18,1
O=c1c2ccccc2nc2n1CCC2,4,-5,5,-6,18,2
COc1ccccc1N=C1NC(=O)/C(=C/c2ccc(N(C)C)cc2)S1,7,-2,53,56*,-3,45
O=c1[nH]c2ccccc2nc1-c1ccccc1,2,-16,0,1,-4,-4
O=S(=O)(Nc1ccccc1Cl)c1cc(NC(=S)NCCN2CCOCC2)ccc1Cl,-23,10,-5,2,4,-21
Cc1cc(C)nc(-n2nc(C)cc2Nc2ccccc2)n1,85*,7,16,79*,-2,2
COc1cc(CCN2C(=O)c3cccc4cccc(c34)C2=O)c(S(=O)(=O)N2CCCCCC2)cc1OC,25,58*,6,11,6,45
CCCCC(=O)NC(=S)NNC(=O)c1ccc(Cl)cc1Cl,.,-16,.,90*,-2,.
O=c1c(Cl)c2oc3ccccc3nc-2c2ccccc12,86*,-20,6,?,35,12
